Test results published in ChEMBL document CHEMBL4118218, “Elucidating the inhibition of peptidoglycan biosynthesis in Staphylococcus aureus by albocycline, a macrolactone isolated from Streptomyces maizeus” (Bioorg Med Chem, 2018).
In brackets after ≈: the same amount, converted by molar mass. Activity calls are given as the source filed them. The calls are words filed in the database; no cut-off is given here.

Columns and labels:
Escherichia coli = experiment: Antibacterial activity against Escherichia coli RFM795 harboring lptD gene mutant after 16 hrs by broth micro dilution method; format: functional; settings: RFM795, 16 h
Outline: (§1)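 Mueller-Hinton broth microdilution. Bacteria were grown overnight at 37 °C with shaking, diluted 1:100 and grown to mid-exponential phase. About 3 × 10^5 CFU per well went into MH with test compound (0–256 μg/mL) in DMSO vehicle. Plates were incubated at 37 °C for 16 h. MIC was the lowest concentration without growth visible by eye; three independent assays.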

Staphylococcus aureus [1] = experiment: Antibacterial activity against Staphylococcus aureus ATCC 25923 after 16 hrs by broth micro dilution method; format: functional; settings: ATCC 25923, 16 h; outline: as §1
Staphylococcus aureus [2] = experiment: Antibacterial activity against methicillin-resistant Staphylococcus aureus LAC JE2 after 16 hrs by broth micro dilution method; format: functional; settings: LAC JE2, 16 h; outline: as §1
HepG2 = experiment: Cytotoxicity against human HepG2 cells at <= 64 ug/ml by MTT assay; format: cell-based
Outline: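 HepG2 human hepatocellular carcinoma cells; colorimetric MTT cell proliferation assay; compound tested at final concentrations up to 64 μg/mL.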

[3] = tested on: UDP-N-acetylglucosamine 1-carboxyvinyltransferase 2 (Staphylococcus aureus); experiment: Inhibition of GST-tagged Staphylococcus aureus MurZ expressed in Escherichia coli BL21(DE3) cells preincubated with PEP and enzyme for 10 mins followed by UDP-GlcNAc addition measured after 3 hrs by HPLC analysis
Staphylococcus aureus [4] = experiment: Antibacterial activity against vancomycin-resistant Staphylococcus aureus isolate 1 after 16 hrs by broth micro dilution method; format: functional; settings: isolate 1, 16 h; outline: as §1
Staphylococcus aureus [5] = experiment: Antibacterial activity against methicillin-sensitive Staphylococcus aureus UAMS-1 after 16 hrs by broth micro dilution method; format: functional; settings: UAMS-1, 16 h; outline: as §1
[6] = molecular target: T1, UDP-N-acetylglucosamine 1-carboxyvinyltransferase 1 (Staphylococcus aureus subsp. aureus N315) (UniProt P84058); experiment: Inhibition of GST-tagged Staphylococcus aureus MurA expressed in Escherichia coli BL21(DE3) cells assessed as reduction in EP-UDP-GlcNAc production at 650 uM preincubated with PEP and enzyme for 10 mins followed by UDP-GlcNAc addition measured after 3 hrs by HPLC analysis
T1 sequence (whole entry): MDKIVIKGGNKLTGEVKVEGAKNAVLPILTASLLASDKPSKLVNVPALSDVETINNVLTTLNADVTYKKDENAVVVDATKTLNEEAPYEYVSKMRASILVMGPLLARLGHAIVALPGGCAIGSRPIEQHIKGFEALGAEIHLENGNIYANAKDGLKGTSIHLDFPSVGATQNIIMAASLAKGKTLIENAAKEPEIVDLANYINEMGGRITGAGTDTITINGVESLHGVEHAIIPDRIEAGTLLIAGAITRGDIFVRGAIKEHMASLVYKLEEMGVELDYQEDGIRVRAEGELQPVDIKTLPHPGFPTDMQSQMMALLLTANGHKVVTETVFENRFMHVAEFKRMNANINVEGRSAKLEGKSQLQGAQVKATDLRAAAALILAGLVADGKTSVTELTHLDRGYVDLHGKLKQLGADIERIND
Outline: (§2)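 Tag-cleaved S. aureus MurA, 1.0 μg. Preincubated 10 min on ice with 650 μM compound plus 400 μM PEP or 400 μM UDP-GlcNAc. Reaction started with 600 μM of the other substrate, then run 3 h at room temperature in triple replicates. UDP-GlcNAc and EP-UDP-GlcNAc separated by anion-exchange HPLC.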

[7] = molecular target: T1, UDP-N-acetylglucosamine 1-carboxyvinyltransferase 1 (Staphylococcus aureus subsp. aureus N315); experiment: Inhibition of GST-tagged Staphylococcus aureus MurA expressed in Escherichia coli BL21(DE3) cells assessed as reduction in EP-UDP-GlcNAc production at 650 uM preincubated with UDP-GlcNAc and enzyme for 10 mins followed by PEP addition measured after 3 hrs by HPLC analysis; outline: as §2
[8] = molecular target: T2, UDP-N-acetylglucosamine 1-carboxyvinyltransferase 1 (Staphylococcus aureus subsp. aureus N315, UniProt P84058); experiment: Inhibition of Staphylococcus aureus MurA assessed as reduction in [3H]GlcNAc uptake
T2 sequence (P84058 whole entry): T1 sequence (whole entry)

[9] = molecular target: UDP-N-acetylglucosamine 1-carboxyvinyltransferase (Escherichia coli K-12) (UniProt P0A749); experiment: Inhibition of GST-tagged Escherichia coli MurA expressed in Escherichia coli BL21(DE3) cells preincubated with PEP and enzyme for 10 mins followed by UDP-GlcNAc addition measured after 3 hrs by HPLC analysis
Outline: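 GST-tagged enzyme, GST removed by PreScission protease after glutathione affinity capture. Conditions: 50 mM Tris, 2 mM KCl, room temperature (25 °C), in triplicate. Enzyme preincubated 10 min with PEP and compound, then UDP-GlcNAc added. Substrate and product separated by MonoQ anion-exchange HPLC with an ammonium bicarbonate gradient. Percent inhibition taken from UDP-GlcNAc/EP-UDP-GlcNAc peak areas.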

Staphylococcus aureus [10] = experiment: Antibacterial activity against vancomycin-intermediate Staphylococcus aureus Mu50 after 16 hrs by broth micro dilution method; format: functional; settings: Mu50, 16 h; outline: as §1
[11] = molecular target: T2, UDP-N-acetylglucosamine 1-carboxyvinyltransferase 1; experiment: Inhibition of GST-tagged Staphylococcus aureus MurA expressed in Escherichia coli BL21(DE3) cells preincubated with PEP and enzyme for 10 mins followed by UDP-GlcNAc addition measured after 3 hrs by HPLC analysis
Outline: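 Purified S. aureus MurA (GST tag cleaved off by PreScission protease, 350 nM) was preincubated 10 min with 300 μM PEP and albocycline (0–5000 μM) in 50 mM Tris, 2 mM KCl at 25 °C, in triplicate. UDP-GlcNAc was then added and the reaction run 3 h at room temperature. UDP-GlcNAc and EP-UDP-GlcNAc were separated by MonoQ anion-exchange HPLC with an ammonium bicarbonate gradient. Percent inhibition came from relative peak areas, and IC50 from a nonlinear dose-response fit.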

Staphylococcus aureus [12] = experiment: Antibacterial activity against vancomycin-resistant Staphylococcus aureus isolate 10 after 16 hrs by broth micro dilution method; format: functional; settings: isolate 10, 16 h; outline: as §1
Staphylococcus aureus [13] = experiment: Antibacterial activity against methicillin-resistant Staphylococcus aureus; format: functional; outline: as §1

Sequence of UDP-N-acetylglucosamine 1-carboxyvinyltransferase (Escherichia coli K-12) (P0A749 whole entry): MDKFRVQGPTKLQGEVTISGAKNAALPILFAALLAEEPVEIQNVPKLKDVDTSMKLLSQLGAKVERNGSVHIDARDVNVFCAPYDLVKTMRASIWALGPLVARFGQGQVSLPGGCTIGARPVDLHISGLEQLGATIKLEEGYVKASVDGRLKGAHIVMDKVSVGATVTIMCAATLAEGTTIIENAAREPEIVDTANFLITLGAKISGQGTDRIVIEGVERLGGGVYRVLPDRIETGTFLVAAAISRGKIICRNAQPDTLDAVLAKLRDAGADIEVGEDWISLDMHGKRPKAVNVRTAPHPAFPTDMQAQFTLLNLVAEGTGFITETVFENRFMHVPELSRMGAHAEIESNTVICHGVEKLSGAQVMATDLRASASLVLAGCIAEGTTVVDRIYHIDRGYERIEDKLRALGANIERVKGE

C[C@@H]1O[C@@H]1P(=O)(O)O [FOSFOMYCIN]
MIC (Escherichia coli): 1 µg/mL (≈ 7.24 µM) | MIC (Staphylococcus aureus [1]): 32 µg/mL (≈ 232 µM)

CO[C@H]1/C=C/[C@@](C)(O)/C=C/C(=O)O[C@H](C)[C@@H](C)CC/C=C/1C
MIC (Staphylococcus aureus [2]): 2 µg/mL (≈ 6.48 µM) | Activity (HepG2): Non-Toxic | inhibition [3]: inactive | MIC (Escherichia coli): > 256 µg/mL | MIC (Staphylococcus aureus [4]): 4 µg/mL (≈ 13 µM) | MIC (Staphylococcus aureus [5]): 0.5 µg/mL (≈ 1.62 µM) | inhibition [6]: Active | inhibition [7]: inactive | IC50 [8]: 112 µM | inhibition [9]: inactive | MIC (Staphylococcus aureus [10]): 2 µg/mL (≈ 6.48 µM) | IC50 [11]: 480 µM | MIC (Staphylococcus aureus [1]): 1 µg/mL (≈ 3.24 µM) | MIC (Staphylococcus aureus [12]): 1 µg/mL (≈ 3.24 µM) | MIC (Staphylococcus aureus [13]): 0.5 to 1 µg/mL (≈ 1.62 to 3.24 µM)

CN[C@H](CC(C)C)C(=O)N[C@H]1C(=O)N[C@@H](CC(N)=O)C(=O)N[C@H]2C(=O)N[C@H]3C(=O)N[C@H](C(=O)N[C@H](C(=O)O)c4cc(O)cc(O)c4-c4cc3ccc4O)[C@H](O)c3ccc(c(Cl)c3)Oc3cc2cc(c3O[C@@H]2O[C@H](CO)[C@@H](O)[C@H](O)[C@H]2O[C@H]2C[C@](C)(N)[C@H](O)[C@H](C)O2)Oc2ccc(cc2Cl)[C@H]1O [VANCOMYCIN]
MIC (Staphylococcus aureus [4]): > 64 µg/mL | MIC (Staphylococcus aureus [12]): > 64 µg/mL
